Assay results reported in the RNAGym collection of RNA variant scans (doi:10.1126/science.aae0568).
Fewer inactive variants are shown than the library holds.

B1: tRNA (parent)
chain: GUUCCGUUGGCGUAAUGGUAACGCGUCUCCCUCCUAAGGAGAAGACUGCGGGUUCGAGUCCCGUACGGAACG

Variants of: B1
Test: yeast fitness relative to wild type (ratio to wild type); higher = fitter; tRNA-Arg(CCU), competitive growth, 37 C, YPD
Summary of the method: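 The tRNA-Arg(CCU) gene variants were made by chemical synthesis with a 3% per-site mutation rate at 69 sites and inserted at the native genomic locus of Saccharomyces cerevisiae. After pooling, the strains were competed in YPD at 37°C for 24 hours in six parallel replicates. Gene amplicons from the start population and each end population were read by 100-nucleotide paired-end sequencing, and Darwinian fitness relative to wild type was taken from genotype frequency changes. Genotypes needed ≥ 100 starting reads, and estimates < 0.5 were set to 0.5.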

| Variant | yeast fitness |
| --- | --- |
| G10A G48C | 0.733 |
| G10A C62U A70U | 0.531 |
| G10A A15U A36U G63A | ≤ 0.5 |
| G10A A21U A70C | ≤ 0.5 |
| G10A C30U C33G | 0.538 |
| G10A U13G A36G | 0.52 |
| G10A C61U | 0.744 |
| G10A C61G | ≤ 0.5 |
| G10A C61A | ≤ 0.5 |
| G10A U13A C24U A65C | ≤ 0.5 |
| G10A C31U C34A A40G A65U | ≤ 0.5 |
| G10A C30U C60G C66U | ≤ 0.5 |
| G10A C30G G68A | ≤ 0.5 |
| G10A U16A G38C G41C A65G | ≤ 0.5 |
| G10A A15G A42C G50C | ≤ 0.5 |
| G10A G18A C33U A37C A40U | ≤ 0.5 |
| G10A A15G A65U | 0.702 |
| G10A U13A A14C A43U C60G | ≤ 0.5 |
| G10A C24G G39C C66U | ≤ 0.5 |
| G10A A15C G25A C55G U59C C60U G67U | ≤ 0.5 |
| G10A A45U G48A | ≤ 0.5 |

| Variant | yeast fitness |
| --- | --- |
| G10A U19A G44C C49U G67C | ≤ 0.5 |
| G10A A57U | 0.607 |
| G10A A57G | 0.852 |
| G10A A15U G17C A45U C49G A70U | ≤ 0.5 |
| G10A C24G C34U G63C | ≤ 0.5 |
| G10A U19A A40C A42C G68A A70C | ≤ 0.5 |
| G10A C27G C33G G41C A65G G68A | ≤ 0.5 |
| G10A A21G C30A A42C | ≤ 0.5 |
| G10A A20G U26C G39A G50A | ≤ 0.5 |
| G10A U16A A57U | 0.558 |
| G10A A21C C24A A65C G68C | ≤ 0.5 |
| G10A G18A C62U | ≤ 0.5 |
| G10A C22U C27U C33U A43U U54C | ≤ 0.5 |
| G10A C11U A36G G67C | 0.572 |
| G10A G12C A21U A42U | ≤ 0.5 |
| G10A G44A U54C C61U G67A | ≤ 0.5 |
| G10A G44A | 0.786 |
| G10A G44C | 0.79 |
| G10A A15U A70G | ≤ 0.5 |
| G10A A21G G67C | 0.617 |
| G10A A37G | 0.551 |

| Variant | yeast fitness |
| --- | --- |
| G10A A37U | 0.622 |
| G10A A37C | 0.741 |
| G10A C24A C30A C31G A43U U54G C62G | 0.544 |
| G10A U13C A40C | ≤ 0.5 |
| G10A A21G A65U A69C | 0.777 |
| G10A A69G | 0.641 |
| G10A A69U | 0.732 |
| G10A A69C | 0.858 |
| G10A G23A A45G | ≤ 0.5 |
| G10A C24G | 0.517 |
| G10A C24U | 0.977 |
| G10A C30A C31G A69G | ≤ 0.5 |
| G10A G63A | 0.698 |
| G10A U19A G41C C66U | 0.617 |
| G10A A43G G52C U53C G63C | ≤ 0.5 |
| G10A A20G A40C A42C | ≤ 0.5 |
| G10A U13C A21U | ≤ 0.5 |
| G10A U16A C24A G39C A43U C60U | ≤ 0.5 |
| G10A C29A | 0.574 |
| G10A U16A A65C | ≤ 0.5 |
| G10A G25A A40C C55G C61A | ≤ 0.5 |

| Variant | yeast fitness |
| --- | --- |
| G10A A42G A65G | ≤ 0.5 |
| G10A C33U A45U G48C U64A | ≤ 0.5 |
| G10A A21G C22A C31A A40G C46G | ≤ 0.5 |
| G10A G17A G39C A45C C49G | ≤ 0.5 |
| G10A C29G U53A G56C C62G | ≤ 0.5 |
| G10A A20U | 0.786 |
| G10A A20G | 0.649 |
| G10A A15G C49G G68U | ≤ 0.5 |
| G10A G50A U59G C62A | ≤ 0.5 |
| G10A A20C A57C | ≤ 0.5 |
| G10A C22U | 0.647 |
| G10A G18A A36G | ≤ 0.5 |
| G10A A15U A21C G25C C62A | ≤ 0.5 |
| G10A G18A C27G A37G G38A C61U | ≤ 0.5 |
| G10A G17A U28C C30G A45C C49U | ≤ 0.5 |
| G10A C29A C66U G67U G68A | 0.56 |
| G10A C24A A43U G48A | ≤ 0.5 |
| G10A G17C U28C C30G C33G C61A A69U | ≤ 0.5 |
| G10A C34A U35A U54C | 0.522 |
| G10A C29U G44C | ≤ 0.5 |
